For test [1], the target named is T1, Cholecystokinin receptor type A (Cavia porcellus, UniProt Q63931).
T1 sequence (Q63931 whole entry): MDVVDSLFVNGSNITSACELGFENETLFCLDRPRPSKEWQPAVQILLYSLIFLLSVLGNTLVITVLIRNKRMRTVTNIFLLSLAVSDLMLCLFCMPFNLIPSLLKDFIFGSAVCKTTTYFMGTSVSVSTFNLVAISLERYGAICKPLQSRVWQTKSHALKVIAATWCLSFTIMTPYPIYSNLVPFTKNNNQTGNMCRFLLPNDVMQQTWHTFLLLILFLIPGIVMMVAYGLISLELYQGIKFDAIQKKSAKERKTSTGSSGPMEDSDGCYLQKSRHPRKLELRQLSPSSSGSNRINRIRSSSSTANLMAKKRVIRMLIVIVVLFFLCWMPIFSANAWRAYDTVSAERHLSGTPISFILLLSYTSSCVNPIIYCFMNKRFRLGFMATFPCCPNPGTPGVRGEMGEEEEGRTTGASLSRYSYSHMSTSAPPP
Briefly: Displacement of [125I]BH-CCK-8S from […] expressed in guinea pig pancreatic cells. The class given is cell-based. In outline:
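Radioligand competition binding on guinea pig pancreas cell homogenates, using 20 pM [125I]BH-CCK-8S as the tracer. Affinity is reported as pKi. Results come from at least three separate experiments.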

The target of test [2] is T2, Gastrin/cholecystokinin type B receptor (Rattus norvegicus) (UniProt P30553).
T2 sequence (whole entry): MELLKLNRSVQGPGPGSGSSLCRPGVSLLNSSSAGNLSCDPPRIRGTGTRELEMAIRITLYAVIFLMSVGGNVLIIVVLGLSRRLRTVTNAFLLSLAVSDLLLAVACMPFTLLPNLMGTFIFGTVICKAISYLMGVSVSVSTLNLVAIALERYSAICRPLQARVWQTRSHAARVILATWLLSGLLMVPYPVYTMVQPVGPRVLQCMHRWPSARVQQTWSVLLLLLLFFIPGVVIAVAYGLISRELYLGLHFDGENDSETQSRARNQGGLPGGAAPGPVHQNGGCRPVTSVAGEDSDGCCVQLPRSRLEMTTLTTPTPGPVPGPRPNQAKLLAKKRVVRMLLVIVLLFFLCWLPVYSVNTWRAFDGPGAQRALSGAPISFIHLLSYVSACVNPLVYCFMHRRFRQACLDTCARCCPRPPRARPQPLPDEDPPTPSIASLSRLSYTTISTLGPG
Conditions: Stomach.

Residues, ends and D or L forms follow the SMILES beside them. *: point of attachment. NHPhenethyl = c1ccc(CCN*)cc1; Boc = CC(C)(C)OC(=O)*

Compound `Nc1cccc2cc(C(=O)NCC34CC5CC(CC(C5)C3)C4)c(C(=O)N[C@@H](Cc3ccccc3)C(=O)Nc3cc(C(=O)O)cc(C(=O)O)c3)cc12` had a Ki in test [1] of 2510 nM. Also, the pKb in test [2] was found to be 8.2. On to `O=C(O)c1cc(NC(=O)[C@H](Cc2ccccc2)NC(=O)c2cc3cc[nH]c3cc2C(=O)NC2CCCCCC2)cc(C(=O)O)c1`, for which, in test [1], affinity was put at a Ki of 3160 nM. Further, the pKb in test [2] turned out to be 9.3. `O=C(O)c1cc(NC(=O)[C@H](Cc2ccccc2)NC(=O)C2C3c4ccccc4C(c4ccccc43)C2C(=O)NCC23CC4CC(CC(C4)C2)C3)cc(C(=O)O)c1` (stereo partly specified) gave a pKb in test [2] of 8.3.

As for `O=C(O)c1cc(NC(=O)[C@H](Cc2ccccc2)NC(=O)c2cc3cc[nH]c3cc2C(=O)NCC23CC4CC(CC(C4)C2)C3)cc(C(=O)O)c1`, the pKb in test [2] came out at 9.3. In test [2], `O=C(O)c1cc(NC(=O)[C@H](Cc2ccccc2)NC(=O)c2cc3ccccc3cc2C(=O)NCC23CC4CC(CC(C4)C2)C3)cc(C(=O)O)c1` yielded a pKb of 8.2.

In turn, `O=C(O)c1cccc(NC(=O)c2nc(-c3ccccc3)[nH]c2CC23CC4CC(CC(C4)C2)C3)c1` gave a Ki in test [1] of 1260 nM. For the same compound, the pKb in test [2] is 6.6. In the same order, the values of `CC(=O)N1[C@H](CC23CC4CC(CC(C4)C2)C3)C(=O)N(Cc2ccccc2)c2ccccc2C(=O)C[C@H]1C(=O)NCC(=O)O` are 7940 nM and 6.8. `O=C1NN(C(=O)Nc2ccc(Br)cc2)[C@H](c2ccccc2)[C@H]1c1ccccc1` had a Ki in test [1] of 20000 nM. The compound further gave a pKb in test [2] of 5.9.

For `Cc1cccc(NC(=O)N[C@@H]2N=C(c3ccccc3)c3ccccc3N(C)C2=O)c1` [L-365260], in test [1], affinity was put at a Ki of 316 nM. For the same compound, in test [2], the pKb stood at 7.6. Turning to `O=C(O)C1C2c3ccccc3C(c3ccccc32)C1C(=O)NCC12CC3CC(CC(C3)C1)C2` (stereo unspecified), the pKb in test [2] came to 5.6.

In test [1], `CN1C(=O)[C@H](NC(=O)Nc2cccc(-c3nnn[nH]3)c2)N=C(c2ccccc2)c2ccccc21` had a Ki of 316 nM. Besides, in test [2], the pKb worked out at 8.4. The matching figures for `CC(C)C[C@H](NC(=O)[C@H](Cc1c[nH]c2ccccc12)NC(=O)OC(C)(C)C)C(=O)N[C@@H](CC(=O)O)C(=O)NCCc1ccccc1` (Boc-Trp-Leu-Asp-NHPhenethyl): 7940 nM and 6.9.

With `C[C@@H](NC(=O)C[C@@H]1CCCN1C(=O)C1C2c3ccccc3C(c3ccccc32)C1C(=O)NCC12CC3CC(CC(C3)C1)C2)C(=O)O` (stereo partly specified), the affinity in test [1] corresponds to a Ki of 25100 nM. The compound further registered a pKb in test [2] of 7.3. Consider `O=C(O)c1cccc(NC(=O)c2nc(C3CCCCC3)[nH]c2COC23CC4CC(CC(C4)C2)C3)c1`, for which the pKb in test [2] worked out at 9.1. `O=C(O)c1cc(NC(=O)[C@H](Cc2ccc(I)cc2)NC(=O)c2cc3cc[nH]c3cc2C(=O)NCC23CC4CC(CC(C4)C2)C3)cc(C(=O)O)c1` gave a Ki in test [1] of 2000 nM. The compound also returned a pKb in test [2] of 9.1. Take `C[C@](Cc1c[nH]c2ccccc12)(NC(=O)OC1[C@H]2C[C@@H]3C[C@@H](C[C@H]1C3)C2)C(=O)NC[C@H](NC(=O)CCC(=O)O)c1ccccc1` (stereo partly specified) [CI-988]: affinity in test [1] was put at a Ki of 631 nM. In test [1], `CNc1cccc(NC(=O)N[C@@H]2N=C(c3ccccn3)c3ccccc3N(CC(=O)C(C)(C)C)C2=O)c1` [NETAZEPIDE] had a Ki of 398 nM. This compound also had a pKb in test [2] of 9.9. In turn, `Nc1cccc2cc(C(=O)N[C@@H](Cc3ccccc3)C(=O)Nc3cc(C(=O)O)cc(C(=O)O)c3)c(C(=O)NCC34CC5CC(CC(C5)C3)C4)cc12` gave an inhibition constant (Ki) in test [1] of 2510 nM. This compound yielded a pKb in test [2] of 9.

The compound `Cn1ccc2cc(C(=O)N[C@@H](Cc3ccccc3)C(=O)Nc3cc(C(=O)O)cc(C(=O)O)c3)c(C(=O)NCC34CC5CC(CC(C5)C3)C4)cc21` showed a Ki in test [1] of 3980 nM. This compound yielded a pKb in test [2] of 9.8.

Regarding `O=C(O)c1cc(NC(=O)[C@H](Cc2ccccc2)NC(=O)c2cc3sccc3cc2C(=O)NCC23CC4CC(CC(C4)C2)C3)cc(C(=O)O)c1`, the Ki in test [1] was 794 nM. The compound further yielded a pKb in test [2] of 9.4. Take `COc1ccc(CCNC(=O)[C@H](CC(=O)O)NC(=O)[C@H](Cc2ccc3ccccc3c2)NC(=O)[C@H](Cc2c[nH]c3ccccc23)NC(=O)OC(C)(C)C)cc1`: the Ki in test [1] is 63.1 nM. The negative-log Kb (pKb) in test [2] is 5.4.

The values are drawn from ChEMBL document CHEMBL1140745, “Rationalizing the activities of diverse cholecystokinin 2 receptor antagonists using molecular field points” (J Med Chem, 2008).
